Assay outcomes from PubChem.
rRNA inh HTS: inhibitors of bacterial rRNA selective over humanized ribosomes; E. coli WT GFP vs humanized-ribosome RFP mutants, fluorescence, 24 h; active compounds read low; DMSO median 0, no signal -100; GFP signal change (wild-type ribosome), % (test concentration not listed); actives 1.6% (n = 350,000);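 active = significant combined selectivity score with lowered wild-type GFP, culture density cut under 30%, mutant RFP and density less affected; inactive = any of these conditions unmet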
ERAP1 HTS inh: inhibitors of human ERAP1 aminopeptidase; Q9NZ08; recombinant ERAP1, Leu-AMC fluorescence, 60 min; inhibition, % at 10.7 µM; actives 0.15% (n = 340,000); AID 652197;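 active = mean replicate inhibition of at least 30%, or all replicates individually reaching that 30% level; inactive = mean below 30% and not every replicate reaching it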;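 also: 0% = neutral control wells and 100% = L-leucinethiol positive control wells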
S100A4 inh HTS: blocks human S100A4 binding to myosin IIA peptide | inhibition, % at 10.7 µM | actives 0.14% (n = 360,000) | S100A4/TAMRA-MyoIIA peptide fluorescence polarization;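 active = mean inhibition of at least 70% across replicates, with every replicate also reaching that level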
Target sequence (P26447 whole entry, looked up): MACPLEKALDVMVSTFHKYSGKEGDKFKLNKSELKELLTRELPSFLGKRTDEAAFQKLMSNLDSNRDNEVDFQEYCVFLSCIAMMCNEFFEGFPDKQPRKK
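Test system – S100A4 monomer (human) · Compound – single-point compound testing · Schedule – 5 min incubation before reading · Probe or stimulus – TAMRA-labelled myosin IIA heavy-chain peptide probe, 5 nM · Benchmarks – neutral control DMSO, positive control TFP · Medium – Calcium-containing HEPES buffer, pH 7.2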
ARNT TACC3 PPI: disruptors of human ARNT/TACC3 interaction | actives 0.66% (n = 390,000) | AlphaScreen His-ARNT PAS-B/GST-TACC3 binding, luminescence; TACC3 fragment carries E629A point mutation | Q9Y6A5 | inhibition, % at 9.99 µM;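 active = mean inhibition of replicates at least 50% and at least half of replicates each reaching 50%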;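 also: 0% = complete ARNT plus TACC3 wells and 100% = ARNT alone without TACC3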
PGC1a acetyl inh: lowers PGC1a acetylation signal in U2OS cells. AlphaScreen anti-acetyl-lysine; with virally co-expressed GCN5 acetyltransferase. inhibition, % at 15.6 µM. actives 0.17% (n = 350,000);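 active = every replicate shows inhibition of at least 40%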;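 also: 0% = neutral control wells and 100% = positive control wells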
Casp6 inh: inhibitors of human caspase-6. actives 0.53% (n = 350,000). purified caspase-6, Z-VEID-R110 cleavage fluorescence. inhibition, % at 12.5 µM. AID 686996. P55212;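 active = mean inhibition across replicates at least about 35%, with every replicate also reaching that limit, limit read from the data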;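 also: 0% = median of neutral control wells and 100% = no fluorescence left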
Target sequence (P55212 24-179 limits assumed): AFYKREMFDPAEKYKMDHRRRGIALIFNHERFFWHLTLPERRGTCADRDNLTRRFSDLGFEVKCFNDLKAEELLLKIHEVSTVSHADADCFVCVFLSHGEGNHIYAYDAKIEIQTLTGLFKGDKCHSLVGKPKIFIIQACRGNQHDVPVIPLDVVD
Target sequence (P55212 194-293 limits assumed): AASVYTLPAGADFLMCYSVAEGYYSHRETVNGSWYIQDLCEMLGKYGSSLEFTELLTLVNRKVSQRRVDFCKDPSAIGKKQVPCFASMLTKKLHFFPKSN
An asterisk follows results filed as active; · = no result given; + = active, no number. Hits are enriched below; roughly 2.4% of the tested compounds scored in any of these assays.

SMILES	rRNA inh HTS	ERAP1 HTS inh	S100A4 inh HTS	ARNT TACC3 PPI	PGC1a acetyl inh	Casp6 inh
CC(C)c1ccc(S(=O)(=O)/N=C2\C=C(NS(=O)(=O)c3ccccc3)C(=O)c3ccccc32)cc1	-47	-3	-3	47*	·	22
O=C(Nc1ccc(N2CCN(C(=O)c3ccccc3)CC2)cc1)c1ccc(Br)o1	·	·	·	4	-52	·
CCOC(=O)C1(CC2CCCCO2)CCN(Cc2nc(C(C)C)cs2)CC1 (stereo unspecified)	-29*	2	5	0	-8	-1
Cc1ccc(-n2nc3c([n+]2[O-])CCc2c-3no[n+]2[O-])cc1	·	·	·	-2	12	·
C=CCn1c(CNc2ccccc2)nnc1SCC(=O)N/N=C/c1ccccc1O	·	·	·	+	16	·
O=C(COC(=O)/C=C/c1ccco1)Nc1ncc(Cl)cc1Cl	9	-2	-6	-2	10	44*
Cc1nc(-c2cccc(NC(=O)c3cccc(S(=O)(=O)N4CCCC4)c3)c2)cs1	-29*	0	3	2	-1	-2
C[C@@H]1CN([C@H](C)CO)C(=O)c2c(c3ccccc3n2C)-c2ccccc2CO[C@@H]1CN(C)S(=O)(=O)c1cccc(C#N)c1	4	2	-4	1	-3	-1
O=C1[C@H](Cc2ccc(C(F)(F)F)cc2)CCn2cc(nn2)COC[C@@H]2CCCCN2C(=O)[C@H](Cc2ccc(C(F)(F)F)cc2)CCn2cc(nn2)COC[C@@H]2CCCCN12	-4	·	·	·	·	·
Cc1ccc(S(=O)(=O)N2[C@@H](c3cccc(Cl)c3)C(C(=O)O)=CC[C@H]2c2cccc(Cl)c2)cc1	-39	1	-5	0	·	4
Cc1cc(O)cc(O)c1-c1onc(C(F)(F)F)c1-c1cscn1	·	·	·	-4	2	·
O=C(NCCc1ccccc1)c1ccc([N+](=O)[O-])cc1	·	·	·	-4	2	·
Cc1cccc(N2CCN(C(=O)N3CCCCC3)CC2)c1C	-36*	0	0	4	-8	0
COc1ccc(CN(C)C[C@@H]2Oc3c(NS(=O)(=O)c4cn(C)cn4)cccc3C(=O)N([C@H](C)CO)C[C@@H]2C)cc1	4	4	-6	-7	5	-1
O=C(NCCc1ccc(Cl)cc1)c1ccc2c(c1)OCO2	9	4	3	-1	3	1
COc1cc2[nH]c(=S)nc(NCC3CCCO3)c2cc1OC (stereo unspecified)	3	2	1	·	-5	-1
O=C(Nc1ccc(F)cc1F)Nc1sccc1-c1nc2ccccc2s1	-22*	1	-3	-2	-1	-1
CC(C)CNC(=O)C1(C)CCCCCN1C(=O)c1cccnc1 (stereo unspecified)	6	3	-1	·	-9	56*
O=C(COC(=O)c1nc(Cl)ccc1Cl)Nc1ccccc1OC(F)F	-19*	-5	3	3	1	-2
COc1ccc(NC(=O)Nc2ccc3c(c2)[C@@H]2C[C@H](CC(=O)NCc4ccc5c(c4)OCO5)O[C@H](CO)[C@@H]2O3)cc1	2	2	3	-11	0	0
CCC(=O)N1[C@@H]2c3ccc(-c4ccncc4)c(=O)n3C[C@H]1[C@H](CO)[C@H]2C(=O)N1CCc2ccccc2C1	-3	3	-1	9	-6	0
CCC1CCc2sc(C(=O)O)cc2C1 (stereo unspecified)	·	·	·	-14	52	·
C=CCn1nnnc1SCC(=O)Nc1cccc(C(F)(F)F)c1	3	103*	13	22	1	-1
CCOC(=O)CCCc1ccc(/C(C)=N/NC(N)=S)cc1	-44*	0	0	15	·	3
C[C@@H]1CN([C@@H](C)CO)C(=O)c2cc(NC(=O)Nc3cccc4ccccc34)ccc2O[C@@H](C)CCCCO[C@@H]1CN(C)S(=O)(=O)c1ccccc1	-1	-5	-2	-33	-21	-1
COC(=O)CSc1nnc(CNS(=O)(=O)c2ccc(C)cc2)n1C	·	·	·	-6	-5	·
COc1cc2c(cc1OC)-c1cc(NC3CCCCCCC3)nc(=O)n1CC2	·	·	·	12	-20	·
O=C1N/C(=N/S(=O)(=O)Cc2ccccc2)S/C1=C/c1ccc2c(c1)OCO2	-40*	-1	21	·	7	6
